Published values from different studies.
Target: Mitogen-activated protein kinase kinase kinase 7 (MAP3K7, Homo sapiens, UniProt O43318)
Sequence (O43318 1-606, as in one of the studies): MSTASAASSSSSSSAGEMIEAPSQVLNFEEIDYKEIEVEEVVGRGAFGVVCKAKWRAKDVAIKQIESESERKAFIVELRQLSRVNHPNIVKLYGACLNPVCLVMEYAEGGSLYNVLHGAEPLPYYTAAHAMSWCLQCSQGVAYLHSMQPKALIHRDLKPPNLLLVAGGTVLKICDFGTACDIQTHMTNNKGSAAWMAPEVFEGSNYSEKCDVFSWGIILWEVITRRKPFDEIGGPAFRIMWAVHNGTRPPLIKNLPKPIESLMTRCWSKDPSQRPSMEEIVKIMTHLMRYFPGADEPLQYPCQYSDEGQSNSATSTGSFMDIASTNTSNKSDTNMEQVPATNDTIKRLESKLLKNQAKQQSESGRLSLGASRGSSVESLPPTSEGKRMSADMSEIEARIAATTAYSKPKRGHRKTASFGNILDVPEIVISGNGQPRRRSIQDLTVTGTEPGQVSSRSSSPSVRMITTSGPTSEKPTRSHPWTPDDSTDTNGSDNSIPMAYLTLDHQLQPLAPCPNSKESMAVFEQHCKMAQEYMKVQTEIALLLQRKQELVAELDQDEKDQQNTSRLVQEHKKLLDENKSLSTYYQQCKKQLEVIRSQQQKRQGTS

SMILES | assay | setting | measurement | result
C[C@H]1CC[C@H](n2c3cnccc3c3cnc(Nc4ccc5c(n4)CCN(C(=O)CO)C5)nc32)CC1 | binding, competition with immobilised ligand | 1 µM | remaining binding | 47%
CC#CC(=O)N1CCC[C@H]1c1nc(-c2ccc(C(=O)Nc3ccccn3)cc2)c2c(N)nccn12 | enzyme activity, inhibitor | 1 µM | inhibition | 12%
Cc1cc(O)c(-c2ccc([C@@H](C)CN(C)C)cc2)c2c1[nH]c(=O)c1sccc12 | enzyme activity, inhibitor | 0.1 µM | inhibition | -18.1%
CN1CCN(C(=O)c2ccc(NC(=O)Nc3ccc(N(C)c4ccnc(Nc5ccc(CS(C)(=O)=O)cc5)n4)cc3)cc2)CC1 | binding, competition with immobilised ligand | 1 µM | remaining binding | 25%
CS(=O)(=NC#N)c1ccccc1Nc1nc(Nc2ccc(CO)nc2)ncc1Cl (centres unmarked) | enzyme activity, inhibitor | 1 µM | remaining activity | 55.8%
C=CC(=O)N1CCC([C@@H]2CCNc3c(C(N)=O)c(-c4ccc(Oc5ccccc5)cc4)nn32)CC1 | enzyme activity, inhibitor | 1 µM | inhibition | 19%
CS(=O)(=O)c1ccccc1Nc1nc(Nc2ccnc(CO)c2)ncc1Cl | enzyme activity, inhibitor | 1 µM | remaining activity | 70.7%
CCCCC(=O)Nc1ccc(-c2ccc3ncn(CCC)c(=O)c3c2)cn1 | binding, competition with immobilised ligand | 0.5 µM | remaining binding | 87%
